Test results taken from ChEMBL document CHEMBL4304789, “Design, Synthesis, and Biological Evaluation of 2,4-Imidazolinedione Derivatives as HDAC6 Isoform-Selective Inhibitors” (ACS Med Chem Lett, 2019).
Activity calls are given as the source filed them. No cut-off for these calls is given here.

Key:
HL-60 [1] = assay: Induction of cell cycle arrest in human HL60 cells assessed as accumulation of cells at G1 phase at 0.25 to 0.45 uM incubated for 48 hrs by PI staining based flow cytometric analysis; assay type: functional
In short: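 PI staining of HL-60 cells, with DMSO-treated cells as control, used to read cell-cycle phase distribution including G1 and subG1 fractions. Mean ± SD of at least three independent experiments.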

HL-60 [2] = assay: Induction of apoptosis in human in human HL60 cells assessed as increase in caspase 3 activation at 0.25 to 0.75 uM using […] as substrate preincubated for 24 to 48 hrs followed by substrate addition and measured after 1.5 hrs by fluorescence based assay; assay type: functional, cell-based
In short: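 HL-60 cells exposed to 0.25, 0.45 and 0.75 μM for 24 and 48 h, with untreated cells as control; activated caspase 3 measured. Mean ± SD of at least three independent experiments; significance versus untreated control set at p < 0.05.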

Homo sapiens [3] = organism: Homo sapiens; assay: Selectivity ratio of IC50 for HDAC1 (unknown origin) to IC50 for HDAC6 (unknown origin)
In short: (§1)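 Each isoform's IC50 comes from a dose–effect curve in an HDAC isoform inhibition panel, with replicates n ≥ 2. The ratio is that isoform's IC50 divided by the HDAC6 IC50.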

Homo sapiens [4] = organism: Homo sapiens; assay: Selectivity ratio of IC50 for HDAC2 (unknown origin) to IC50 for HDAC6 (unknown origin); in short: as §1
Homo sapiens [5] = organism: Homo sapiens; assay: Selectivity ratio of IC50 for HDAC3 (unknown origin) to IC50 for HDAC6 (unknown origin); in short: as §1
Homo sapiens [6] = organism: Homo sapiens; assay: Selectivity ratio of IC50 for HDAC4 (unknown origin) to IC50 for HDAC6 (unknown origin); in short: as §1
Homo sapiens [7] = organism: Homo sapiens; assay: Selectivity ratio of IC50 for HDAC7 (unknown origin) to IC50 for HDAC6 (unknown origin); in short: as §1
Homo sapiens [8] = organism: Homo sapiens; assay: Selectivity ratio of IC50 for HDAC8 (unknown origin) to IC50 for HDAC6 (unknown origin); in short: as §1
Homo sapiens [9] = organism: Homo sapiens; assay: Selectivity ratio of IC50 for HDAC9 (unknown origin) to IC50 for HDAC6 (unknown origin); in short: as §1
Homo sapiens [10] = organism: Homo sapiens; assay: Selectivity ratio of IC50 for HDAC11 (unknown origin) to IC50 for HDAC6 (unknown origin); in short: as §1
[11] = target: Histone deacetylase (Homo sapiens) (UniProt Q13547+O15379+Q9UBN7+Q92769+Q9UQL6+Q8WUI4+Q9BY41+Q96DB2+P56524+Q9UKV0+Q969S8); conditions: at 0.08 to 1.6 µM

Row | Structure (SMILES) | Activity (HL-60 [1]) | Activity (HL-60 [2]) | Ratio IC50 (Homo sapiens [3]) | Ratio IC50 (Homo sapiens [4]) | Ratio IC50 (Homo sapiens [5]) | Ratio IC50 (Homo sapiens [6]) | Ratio IC50 (Homo sapiens [7]) | Ratio IC50 (Homo sapiens [8]) | Ratio IC50 (Homo sapiens [9]) | Ratio IC50 (Homo sapiens [10]) | inhibition [11]
1 | O=C(CCC1C(=O)N(c2ccc(Cl)cc2)C(=O)N1Cc1ccc(Br)cc1)Nc1ccc(C(=O)NO)cc1 (configuration not stated) | Active | – | – | – | – | – | – | – | – | – | –
2 | Cc1ccc(CN2C(=O)N(c3ccc(Cl)cc3)C(=O)C2CCC(=O)Nc2ccc(C(=O)NO)cc2)cc1 (configuration not stated) | Active | Active | 218 | 63 | 53 | > 20000 | > 20000 | > 20000 | > 20000 | > 20000 | Active
